In publication PMC4142138 (European Journal of Drug Metabolism and Pharmacokinetics, 2014):
≈ marks a conversion by molar mass, not a printed value.

How the values were obtained:
[1] = In vitro pH solubility profile in Britton–Robinson buffer; format: physicochemical; settings: pH 6, aqueous buffer, thermodynamic from solid
Method in brief: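 Excess solid added to Britton–Robinson buffer at the set pH in a vial, rolled 4 h at ambient temperature. A sample was filtered by centrifugation through a 0.45 μm PVDF membrane. The clear filtrate was assayed by gradient reversed-phase HPLC on C18 (water/acetonitrile, 0.05 % TFA) with UV detection at 220 nm.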

[2] = format: in vivo; settings: human, whole blood, po, 50 mg
healthy elderly subjects = test: Safety and tolerability; format: in vivo, human; settings: whole study
Method in brief: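 Healthy elderly (65–80 y) male or non-childbearing female volunteers in a single-centre randomised crossover study; 20 subjects through 4 treatment periods. Each period had omeprazole 20 mg QD for 5 days and a single oral 50 mg test compound dose (fed or fasted), with washout ≥3 days. AEs, vital signs, ECGs, clinical chemistry, haematology, urinalysis and physical examination were summarised by treatment.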

CXCR2 = settings: read-out: IC50 for CXCL8 binding; ref GSK, data on file; cited from earlier work
[3] = all treatment periods, 20 subjects

solubility at 4 h [1]: 3 µg/mL (≈ 6.79 µM)
half-life [2]: 7 to 9 h
SMILES: Cc1c(F)cccc1NC(=O)Nc1ccc(Cl)c(S(=O)(=O)[C@H]2CCCNC2)c1O [danirixin, Danirixin]
serious AEs (healthy elderly subjects): no serious AEs
subjects reporting AEs during the study (healthy elderly subjects; [3]): 45%
subjects reporting headaches during the study (healthy elderly subjects; [3]): 20%
